Common to all, as to type: functional
Conditions in all cases: read-out: GI

Experiment [1] relates to OVCAR-8. Put plainly: Cytotoxicity against human OVCAR8 cells assessed as growth inhibition at 5 ug/ml by MTT assay. The method, boiled down: (§1)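 Single-concentration MTT screen at 5 µg/mL across SF-295 (glioblastoma), OVCAR-8 (ovary) and HCT-116 (colon) cells. Read-out is percent growth inhibition, reported with sd.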
(Tetrazolium assays rely on reduction of a dye to a coloured formazan, in cell work by metabolically active cells.)

The test system of experiment [2] is HCT-116. The experiment can be described thus: Cytotoxicity against human HCT116 cells assessed as growth inhibition at 5 ug/ml by MTT assay. In short, it runs like this: as §1
The subject of experiment [3] is SF-295. The experiment can be described thus: Cytotoxicity against human SF295 cells assessed as growth inhibition at 5 ug/ml by MTT assay. The method, boiled down:
as §1

In the case of `Oc1ccc(/C=N/Nc2cnc3ccccc3n2)c(O)c1`, the figures for the inhibition of growth at 5 µg/mL in experiment [1], in experiment [2] and in experiment [3] were 84.2%, 85.1% and 85.3%, respectively.

Turning to `Oc1ccc(O)c(/C=N/Nc2cnc3ccccc3n2)c1`, the inhibition of growth at 5 µg/mL was 60.5% in experiment [1], 89.2% in experiment [2] and 50.7% in experiment [3].

Regarding `Oc1ccc(/C=N/Nc2cnc3ccccc3n2)cc1O`, the figures for the inhibition of growth at 5 µg/mL in experiment [1], in experiment [2] and in experiment [3] were 46.3%, 69.4% and 47.6%, respectively.

Regarding `Oc1cc(/C=N/Nc2cnc3ccccc3n2)cc(O)c1O`, the inhibition of growth at 5 µg/mL in experiment [1] turned out to be 12.8%; in experiment [2], 14.9%; in experiment [3], 37.8%.

As for `COc1ccccc1/C=N/Nc1cnc2ccccc2n1`, the results for the inhibition of growth at 5 µg/mL in experiment [1], in experiment [2] and in experiment [3] were 21%, 4.45% and 21.8%, respectively.

As to `COc1cccc(/C=N/Nc2cnc3ccccc3n2)c1`, the inhibition of growth at 5 µg/mL in experiment [1] amounted to 41.6%; in experiment [2], 14.5%; in experiment [3], 35.8%.

On to `COc1ccc(/C=N/Nc2cnc3ccccc3n2)cc1`, for which the inhibition of growth at 5 µg/mL is 14.4% in experiment [1], -43.6% in experiment [2] and 0.52% in experiment [3].

As to `COc1cccc(/C=N/Nc2cnc3ccccc3n2)c1OC`, the results for the inhibition of growth at 5 µg/mL in experiment [1], in experiment [2] and in experiment [3] were 0%, 0% and 22.2%, respectively.

Take `COc1ccc(/C=N/Nc2cnc3ccccc3n2)c(OC)c1`: the inhibition of growth at 5 µg/mL in experiment [1] was determined as 7.19%; in experiment [2], 12.8%; in experiment [3], 46.9%.

`COc1ccc(OC)c(/C=N/Nc2cnc3ccccc3n2)c1`: the figures for the inhibition of growth at 5 µg/mL in experiment [1], in experiment [2] and in experiment [3] were 18.5%, 0% and 44.6%, respectively.

In the case of `COc1cccc(OC)c1/C=N/Nc1cnc2ccccc2n1`, the inhibition of growth at 5 µg/mL in experiment [1] is 25.1%; in experiment [2], 19.4%; in experiment [3], 44.7%.

Take `COc1ccc(/C=N/Nc2cnc3ccccc3n2)cc1OC`: the inhibition of growth at 5 µg/mL is 17.6% in experiment [1], 22.3% in experiment [2] and 16.5% in experiment [3].

With `COc1cc(/C=N/Nc2cnc3ccccc3n2)cc(OC)c1OC`, the inhibition of growth at 5 µg/mL in experiment [1] was 38.8%; in experiment [2] it was 20.7%; in experiment [3], 60.1%.

As for `CCOc1cccc(/C=N/Nc2cnc3ccccc3n2)c1`, the inhibition of growth at 5 µg/mL came to 41.2% in experiment [1], 1.29% in experiment [2] and 7.19% in experiment [3].

Turning to `CCOc1ccc(/C=N/Nc2cnc3ccccc3n2)cc1`, the inhibition of growth at 5 µg/mL in experiment [1] came out at 50.3%; in experiment [2], 17.6%; in experiment [3], 12.3%.

As to `Cc1ccc(/C=N/Nc2cnc3ccccc3n2)c(O)c1`, the inhibition of growth at 5 µg/mL in experiment [1] was determined as 31.5%; in experiment [2] it was 17.4%; in experiment [3], 59.9%.

As to `Cc1ccc(O)c(/C=N/Nc2cnc3ccccc3n2)c1`, the inhibition of growth at 5 µg/mL in experiment [1] amounted to 25.4%; in experiment [2], 13.7%; in experiment [3] it was 38.4%.

Take `O=[N+]([O-])c1cc(/C=N/Nc2cnc3ccccc3n2)ccc1Cl`: the figures for the inhibition of growth at 5 µg/mL in experiment [1], in experiment [2] and in experiment [3] were 9%, 20.6% and 36.8%, respectively.

Consider `Oc1ccc(/C=N/Nc2cnc3ccccc3n2)cc1Cl`, for which the inhibition of growth at 5 µg/mL in experiment [1] worked out at 28.8%; in experiment [2] it was 16.2%; in experiment [3], 46.6%.

Regarding `COc1ccc(/C=N/Nc2cnc3ccccc3n2)c(Cl)c1O`, the results for the inhibition of growth at 5 µg/mL in experiment [1], in experiment [2] and in experiment [3] were 13.8%, 24.5% and 32.4%, respectively.

(Values after ChEMBL document CHEMBL3112521, “Design, synthesis and biological evaluation of (E)-2-(2-arylhydrazinyl)quinoxalines, a promising and potent new class of anticancer agents” (Bioorg Med Chem Lett, 2014).)
